According to article PMC3530835 (Journal of medicinal chemistry, 2012):
In brackets after ≈: the same amount, converted by molar mass. One block for each molecule: values may come before it.

Columns and labels:
PfGluPho (PfG6PD) [1] = biological target: T1, PfGluPho (PfG6PD) (Plasmodium falciparum, UniProt Q8IKU0); test: PfGluPho primary dose response assay, resazurin/diaphorase-coupled; assay type: biochemical; settings: for Decrease in potency relative to 5a: vs. 5a, Table 2
T1 sequence (Q8IKU0 1-910): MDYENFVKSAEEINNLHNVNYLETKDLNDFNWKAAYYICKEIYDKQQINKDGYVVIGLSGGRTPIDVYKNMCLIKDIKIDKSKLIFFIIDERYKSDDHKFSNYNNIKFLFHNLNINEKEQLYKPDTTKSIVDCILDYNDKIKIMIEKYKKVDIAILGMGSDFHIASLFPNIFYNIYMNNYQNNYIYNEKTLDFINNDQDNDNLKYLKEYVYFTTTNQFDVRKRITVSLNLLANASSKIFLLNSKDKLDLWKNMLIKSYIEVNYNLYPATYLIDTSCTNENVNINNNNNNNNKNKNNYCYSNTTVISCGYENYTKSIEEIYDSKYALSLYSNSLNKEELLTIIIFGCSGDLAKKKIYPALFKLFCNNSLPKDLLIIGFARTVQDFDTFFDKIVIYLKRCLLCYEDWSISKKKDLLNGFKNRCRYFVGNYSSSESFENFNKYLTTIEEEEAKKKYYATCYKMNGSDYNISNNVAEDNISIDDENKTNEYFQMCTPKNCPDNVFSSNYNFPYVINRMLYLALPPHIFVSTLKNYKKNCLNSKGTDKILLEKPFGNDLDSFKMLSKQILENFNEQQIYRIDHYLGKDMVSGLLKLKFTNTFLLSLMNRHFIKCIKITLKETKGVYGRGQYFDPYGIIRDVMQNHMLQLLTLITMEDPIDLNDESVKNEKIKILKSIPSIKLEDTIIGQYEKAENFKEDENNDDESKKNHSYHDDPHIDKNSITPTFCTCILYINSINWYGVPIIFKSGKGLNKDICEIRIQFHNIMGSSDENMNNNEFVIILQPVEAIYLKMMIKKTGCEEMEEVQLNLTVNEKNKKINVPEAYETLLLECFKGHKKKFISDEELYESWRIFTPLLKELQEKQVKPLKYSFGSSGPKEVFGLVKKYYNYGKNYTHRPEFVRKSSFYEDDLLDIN

hG6PD = hG6PD (Homo sapiens, UniProt P11413); test: hG6PD counter screen; assay type: biochemical; settings: Figure 3
hG6PD, sequence (P11413 whole entry): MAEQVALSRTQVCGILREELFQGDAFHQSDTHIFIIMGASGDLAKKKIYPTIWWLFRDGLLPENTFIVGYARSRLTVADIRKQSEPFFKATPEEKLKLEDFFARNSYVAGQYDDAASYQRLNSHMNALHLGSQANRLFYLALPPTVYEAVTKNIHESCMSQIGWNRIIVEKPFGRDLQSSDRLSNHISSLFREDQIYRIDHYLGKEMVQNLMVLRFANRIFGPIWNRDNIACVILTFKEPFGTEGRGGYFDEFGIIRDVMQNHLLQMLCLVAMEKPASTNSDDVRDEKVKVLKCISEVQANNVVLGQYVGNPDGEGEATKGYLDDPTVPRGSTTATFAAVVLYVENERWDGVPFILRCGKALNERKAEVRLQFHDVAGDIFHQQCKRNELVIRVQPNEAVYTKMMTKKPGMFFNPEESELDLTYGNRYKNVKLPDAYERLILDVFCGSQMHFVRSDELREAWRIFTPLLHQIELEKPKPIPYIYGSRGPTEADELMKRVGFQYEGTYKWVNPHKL

PfGluPho = PfGluPho (Plasmodium falciparum, UniProt Q8IKU0); test: Mechanism of inhibition; assay type: biochemical
In short: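 Test compound, titrated in DMSO, and G6P or NADP+ varied together. Substrate solution final: 3.3 mM MgCl2, 1 mM TCEP, 0.05 M Tris, plus 5 μM NADP+ (G6P titration) or 25 μM G6P (NADP+ titration). Reaction started with PfGluPho (final 0.2 μg/mL) in 0.005% Tween 20. NADPH fluorescence (ex340/em460) monitored over 10 min; initial slopes taken.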

P. falciparum = P. falciparum in culture; assay type: cell-based; settings: Plasmodium falciparum, read-out: IC50 against P. falciparum in culture
In short: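 Chloroquine-sensitive 3D7 and chloroquine-resistant Dd2 blood-stage strains. Infected RBCs seeded at 0.25% parasitemia (>70% rings) and 1.25% hematocrit in hypoxanthine-free medium, with varying test compound concentrations and a chloroquine control. Incubated 72 hours. Growth was read as 3H-hypoxanthine incorporation, and IC50 was derived by non-linear regression.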

Aqueous solubility = assay type: physicochemical
Chemical stability = assay type: physicochemical; settings: 10 μM, 1% DMSO, 5 equivalents of GSH, PBS pH 7.4, 23 °C, duration of the study
PfGluPho (PfG6PD) [2] = biological target: T1, PfGluPho (PfG6PD); test: Orthogonal PfGluPho assay, direct detection of NADPH; assay type: biochemical; settings: Potency PfG6PD NADPH Kinetic
[3] = PfG6PD IC50, Table 3, necessity of styryl moiety
[4] = Potency PfG6PD Primary Assay, Table 5, Ave. ± S.E.M.
[5] = Potency PfG6PD Primary Assay, Table 6, Ave. ± S.E.M.

SMILES: CCN1CCCC1CNC(=O)c1ccc2c(c1)NC(=O)CS2 (stereo not drawn) [Compound 3d]
PfG6PD activity (in words) (PfGluPho (PfG6PD) [1]): complete loss of activity
IC50 (PfGluPho (PfG6PD) [1]; [3]): > 80 µM

SMILES: CCN1CCCC1CNC(=O)c1ccc2c(c1)NC(=O)/C(=C/c1ccccc1C)S2 (stereo not drawn) [Compound 5c]
Decrease in potency relative to 5a (PfGluPho (PfG6PD) [1]): 3 fold

SMILES: CCN1CCCC1CNC(=O)c1ccc2c(c1)NC(=O)/C(=C/c1ccccc1OC)S2 (stereo not drawn) [Compound 5d]
Decrease in potency relative to 5a (PfGluPho (PfG6PD) [1]): 5 fold

SMILES: CCN1CCCC1CNC(=O)c1ccc2c(c1)NC(=O)C(Cc1ccccc1F)S2 (stereo not drawn) [Compound 10]
PfG6PD activity (in words) (PfGluPho (PfG6PD) [1]): complete loss of activity
IC50 (PfGluPho (PfG6PD) [1]; [3]): > 80 µM

SMILES: CCN1CCC[C@@H]1CNC(=O)c1ccc2c(c1)NC(=O)/C(=C/c1ccccc1F)S2 [Compound 11, (R,Z)-N-((1-ethylpyrrolidin-2-yl)methyl)-2-(2-fluorobenzylidene)-3-oxo-3,4-dihydro-2H-benzo[b][1,4]thiazine-6-carboxamide]
Selectivity for PfGluPho over hG6PD (in words) (hG6PD): selective
Type of inhibition vs. G6P (PfGluPho; G6P titration): competing with the substrate
Type of inhibition vs. NADP+ (PfGluPho; NADP+ titration): mixed-type inhibition
IC50 (P. falciparum): 2.6 µM
Preference for the R-enantiomer versus the S-enantiomer (PfGluPho (PfG6PD) [1]; 11 vs. 12, Table 4): 8 fold
solubility (Aqueous solubility; 1x PBS, pH 7.4): 71 µg/mL (≈ 167 µM)
solubility (Aqueous solubility; pION's buffer, pH 5): > 126 µg/mL
solubility (Aqueous solubility; pION's buffer, pH 6.2): > 126 µg/mL
solubility (Aqueous solubility; pION's buffer, pH 7.4): 29.4 µg/mL (≈ 69.1 µM)
Reactivity with GSH (in words) (Chemical stability): remained intact

SMILES: CC(C)(C)OC(=O)N1CCCC1CNC(=O)c1ccc2c(c1)NC(=O)/C(=C/c1ccccc1F)S2 (stereo not drawn) [Compound 14]
PfG6PD activity (in words) (PfGluPho (PfG6PD) [1]): inactive
IC50 (PfGluPho (PfG6PD) [1]; Potency PfG6PD Primary Assay, Table 4, Ave. ± S.E.M.): > 80 µM

SMILES: CCCN(CCC)CCNC(=O)c1ccc2c(c1)NC(=O)/C(=C/c1ccccc1)S2 [Compound 26]
IC50 (PfGluPho (PfG6PD) [1]; [4]): > 80 µM

SMILES: CCCN(CCC)CCNC(=O)c1ccc2c(c1)NC(=O)/C(=C/c1ccc(C)cc1)S2 [Compound 27]
IC50 (PfGluPho (PfG6PD) [1]; [4]): > 80 µM

SMILES: O=C1Nc2cc(C(=O)NCc3ccccc3)ccc2S/C1=C\c1ccccc1F [Compound 41]
IC50 (PfGluPho (PfG6PD) [2]; Table 6): > 80 µM
IC50 (PfGluPho (PfG6PD) [1]; [5]): > 80 µM

SMILES: CN(C)c1ccccc1CNC(=O)c1ccc2c(c1)NC(=O)/C(=C/c1ccccc1F)S2 [Compound 42]
IC50 (PfGluPho (PfG6PD) [1]; [5]): > 80 µM

The next lines start with the values.

IC50 (PfGluPho (PfG6PD) [2]; Table 5): > 80 µM
IC50 (PfGluPho (PfG6PD) [1]; [4]): > 80 µM
SMILES: COc1ccc(/C=C2\Sc3ccc(C(=O)NCCN(C)C)cc3NC2=O)cc1 [Compound 19]

IC50 (PfGluPho (PfG6PD) [2]; Table 6): > 80 µM
SMILES: COc1ccc(/C=C2\Sc3ccc(C(=O)NCCN4CCCC4)cc3NC2=O)cc1 [Compound 30]

IC50 (PfGluPho (PfG6PD) [2]; Table 6): > 80 µM
SMILES: O=C1Nc2cc(C(=O)NCCN3CCCC3)ccc2S/C1=C\c1ccccc1Cl [Compound 31]

IC50 (PfGluPho (PfG6PD) [2]; Table 6): > 80 µM
IC50 (PfGluPho (PfG6PD) [1]; [5]): > 80 µM
SMILES: O=C1Nc2cc(C(=O)NCCN3CCOCC3)ccc2S/C1=C\c1ccccc1F [Compound 34]

IC50 (PfGluPho (PfG6PD) [2]; Table 6): > 80 µM
SMILES: O=C1Nc2cc(C(=O)NCCN3CCCCCC3)ccc2S/C1=C\c1ccccc1Cl [Compound 36]

IC50 (PfGluPho (PfG6PD) [1]; [5]): > 80 µM
SMILES: COc1cccc(/C=C2\Sc3ccc(C(=O)NCCN4CCCCCC4)cc3NC2=O)c1 [Compound 37]

IC50 (PfGluPho (PfG6PD) [2]; Table 6): > 80 µM
IC50 (PfGluPho (PfG6PD) [1]; [5]): > 80 µM
SMILES: COc1ccc(/C=C2\Sc3ccc(C(=O)NCCN4CCCCCC4)cc3NC2=O)cc1 [Compound 38]
